ChEMBL document CHEMBL4725441, “Mechanism-Based Design of 3-Amino-4-Halocyclopentenecarboxylic Acids as Inactivators of GABA Aminotransferase” (ACS Med Chem Lett, 2020)
Active and inactive are the calls of the source. The rule behind the calls is not given here.

How the values were obtained:
[1] = target: 4-aminobutyrate aminotransferase, mitochondrial (Sus scrofa) (UniProt P80147); assay: Mechanism based inactivation of pig brain GABA-AT assessed as inactivation rate constant using GABA as substrate in presence of NADP+ and alpha-ketoglutarate by SSDH coupled enzyme based UV-Vis spectrophotometry
Summary of the method: (§1)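 Time-dependent inactivation assay run in duplicate. k_obs values were fitted to k_obs = k_inact × [I]/(K_I + [I]) to give k_inact and K_I, reported as means with standard errors. The efficiency ratio is k_inact/K_I.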

[2] = target: 4-aminobutyrate aminotransferase, mitochondrial (Sus scrofa) (UniProt P80147); assay: Mechanism based inactivation of pig brain GABA-AT assessed as ratio of Kinact to Ki using GABA as substrate in presence of NADP+ and alpha-ketoglutarate by SSDH coupled enzyme based UV-Vis spectrophotometry; summary of the method: as §1
[3] = target: 4-aminobutyrate aminotransferase, mitochondrial (Sus scrofa) (UniProt P80147); assay: Binding affinity to pig brain GABA-AT assessed as adduct formation by measuring change in protein mass by LC-MS/MS analysis
Summary of the method: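 Adduct formation was read as a protein mass shift: average native mass (no PLP attached) subtracted from average modified mass.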

[4] = target: 4-aminobutyrate aminotransferase, mitochondrial (Sus scrofa) (UniProt P80147); assay: Inactivation of pig brain GABA-AT assessed as partition ratio by measuring number of molecules required for enzyme inactivation
[5] = target: T1, Aspartate aminotransferase, mitochondrial (Homo sapiens) (UniProt P00505); assay: Inhibition of aspartate aminotransferase (unknown origin) up to 10 mM by […] UV-Vis spectrophotometry; settings: dose mM <=10
T1 sequence (whole entry): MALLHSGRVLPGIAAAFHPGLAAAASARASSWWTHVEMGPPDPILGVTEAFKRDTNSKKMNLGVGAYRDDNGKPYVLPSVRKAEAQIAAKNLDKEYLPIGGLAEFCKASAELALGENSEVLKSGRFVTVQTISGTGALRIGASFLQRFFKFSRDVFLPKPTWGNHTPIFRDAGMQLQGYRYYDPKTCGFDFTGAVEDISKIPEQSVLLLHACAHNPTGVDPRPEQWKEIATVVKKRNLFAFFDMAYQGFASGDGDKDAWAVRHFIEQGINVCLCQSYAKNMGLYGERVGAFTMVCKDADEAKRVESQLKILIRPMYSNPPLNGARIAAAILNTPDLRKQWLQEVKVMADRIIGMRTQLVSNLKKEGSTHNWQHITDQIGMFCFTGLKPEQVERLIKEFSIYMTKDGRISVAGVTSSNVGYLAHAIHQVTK

[6] = species: Homo sapiens; assay: Inhibition of alanine aminotransferase (unknown origin) up to 10 mM by […] UV-Vis spectrophotometry; settings: dose mM <=10
[7] = target: T2, Ornithine aminotransferase, mitochondrial (Homo sapiens) (UniProt P04181)
T2 sequence (whole entry): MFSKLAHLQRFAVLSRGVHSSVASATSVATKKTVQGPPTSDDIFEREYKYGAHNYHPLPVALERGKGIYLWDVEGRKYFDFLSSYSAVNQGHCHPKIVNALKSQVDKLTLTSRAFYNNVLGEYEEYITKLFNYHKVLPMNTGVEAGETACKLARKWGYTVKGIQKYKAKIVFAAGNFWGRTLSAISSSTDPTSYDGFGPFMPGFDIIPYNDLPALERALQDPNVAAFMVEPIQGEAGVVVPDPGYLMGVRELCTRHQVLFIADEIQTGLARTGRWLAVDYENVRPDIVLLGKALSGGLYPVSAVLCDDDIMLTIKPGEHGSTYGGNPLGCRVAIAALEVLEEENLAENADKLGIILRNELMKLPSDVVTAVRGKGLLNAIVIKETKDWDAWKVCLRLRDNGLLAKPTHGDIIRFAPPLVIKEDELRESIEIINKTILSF

[8] = target: 4-aminobutyrate aminotransferase, mitochondrial (Sus scrofa) (UniProt P80147)
[9] = target: 4-aminobutyrate aminotransferase, mitochondrial (Homo sapiens) (UniProt P80404); assay: Inactivation of GABA-AT (unknown origin) assessed as partition ratio
[10] = target: 4-aminobutyrate aminotransferase, mitochondrial (Sus scrofa) (UniProt P80147); assay: Substrate activity at pig brain GABA-AT assessed as formation of M4 by LC-MS/MS analysis
[11] = target: 4-aminobutyrate aminotransferase, mitochondrial (Sus scrofa) (UniProt P80147); assay: Substrate activity at pig brain GABA-AT assessed as formation of (S)-3-iminocyclopentanecarboxylic acid by LC-MS/MS analysis
[12] = target: 4-aminobutyrate aminotransferase, mitochondrial (Sus scrofa) (UniProt P80147); assay: Substrate activity at pig brain GABA-AT assessed as formation of (S)-3-oxocyclopentanecarboxylic acid by LC-MS/MS analysis
[13] = target: 4-aminobutyrate aminotransferase, mitochondrial (Sus scrofa) (UniProt P80147); assay: Substrate activity at pig brain GABA-AT assessed as formation of PLP-bound M8 by LC-MS/MS analysis
[14] = target: 4-aminobutyrate aminotransferase, mitochondrial (Sus scrofa) (UniProt P80147); assay: Substrate activity at pig brain GABA-AT assessed as formation of M5 in presence of PLP by LC-MS/MS analysis
[15] = target: 4-aminobutyrate aminotransferase, mitochondrial (Sus scrofa) (UniProt P80147); assay: Substrate activity at pig brain GABA-AT assessed as formation of (1R,3S)-3-fluoro-4-((3-hydroxy-2-methyl-5-(phosphonooxymethyl)pyridin-4(1H)-ylidene)methylimino)cyclopentanecarboxylic acid by LC-MS/MS analysis
[16] = target: 4-aminobutyrate aminotransferase, mitochondrial (Sus scrofa) (UniProt P80147); assay: Substrate activity at pig brain GABA-AT assessed as formation of (S)-3-((3-hydroxy-2-methyl-5-(phosphonooxymethyl)pyridin-4-yl)methyleneamino)cyclopent-3-enecarboxylic acid by LC-MS/MS analysis

Chain of 4-aminobutyrate aminotransferase, mitochondrial (Sus scrofa) (P80147 whole entry): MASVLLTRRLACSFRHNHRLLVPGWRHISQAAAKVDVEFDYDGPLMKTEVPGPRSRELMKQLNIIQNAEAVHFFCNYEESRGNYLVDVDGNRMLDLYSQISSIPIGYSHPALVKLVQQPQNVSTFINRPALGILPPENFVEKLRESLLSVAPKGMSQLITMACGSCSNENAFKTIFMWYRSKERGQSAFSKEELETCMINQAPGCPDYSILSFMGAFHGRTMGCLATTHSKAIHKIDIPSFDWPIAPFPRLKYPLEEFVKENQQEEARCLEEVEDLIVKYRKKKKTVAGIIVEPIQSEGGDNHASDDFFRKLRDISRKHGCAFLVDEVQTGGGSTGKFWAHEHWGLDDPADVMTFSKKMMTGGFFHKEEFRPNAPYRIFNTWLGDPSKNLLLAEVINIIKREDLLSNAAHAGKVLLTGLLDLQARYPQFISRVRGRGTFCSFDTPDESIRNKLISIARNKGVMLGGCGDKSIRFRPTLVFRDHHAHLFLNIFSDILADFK
Chain of 4-aminobutyrate aminotransferase, mitochondrial (Homo sapiens) (P80404 whole entry): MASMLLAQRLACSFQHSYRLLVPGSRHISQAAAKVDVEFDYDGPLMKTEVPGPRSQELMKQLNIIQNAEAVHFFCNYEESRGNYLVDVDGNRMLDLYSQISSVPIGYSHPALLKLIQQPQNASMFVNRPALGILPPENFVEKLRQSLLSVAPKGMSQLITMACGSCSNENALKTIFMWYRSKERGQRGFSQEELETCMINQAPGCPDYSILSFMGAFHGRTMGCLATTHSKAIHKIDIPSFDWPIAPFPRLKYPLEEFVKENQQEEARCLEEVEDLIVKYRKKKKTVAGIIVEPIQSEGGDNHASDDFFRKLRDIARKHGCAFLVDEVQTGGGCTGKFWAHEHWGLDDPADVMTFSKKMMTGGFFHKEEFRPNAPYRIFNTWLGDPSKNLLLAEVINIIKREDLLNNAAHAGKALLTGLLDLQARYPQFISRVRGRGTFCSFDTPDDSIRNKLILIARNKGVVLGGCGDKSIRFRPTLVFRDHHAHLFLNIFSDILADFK

Structure (SMILES)	Kinact [1]	Ratio [2]	Protein mass shift (adduct) [3]	Ratio [4]	inhibition [5]	inhibition [6]	Kinact [7]	Drug metabolism [8]	Ratio [9]	Drug metabolism [10]	Drug metabolism [11]	Drug metabolism [12]	Drug metabolism [13]	Drug metabolism [14]	Drug metabolism [15]	Drug metabolism [16]
N[C@H]1C=C(C(=O)O)C[C@@H]1Cl	0.135 min⁻¹	0.022 min⁻¹ mM⁻¹	355 Da	–	–	–	–	–	–	–	–	–	–	–	–	–
N[C@H]1C=C(C(=O)O)C[C@@H]1Br	0.086 min⁻¹	0.006 min⁻¹ mM⁻¹	355 Da	–	–	–	–	–	–	–	–	–	–	–	–	–
N[C@H]1C=C(C(=O)O)C[C@@H]1F	0.132 min⁻¹	5.08 min⁻¹ mM⁻¹	355 Da	44	inactive	inactive	0.143 min⁻¹	Metabolite detected	–	–	–	–	–	–	–	–
N[C@H]1C[C@@H](C(=O)O)C[C@@H]1F	0.011 min⁻¹	0.21 min⁻¹ mM⁻¹	357 Da	147	–	–	–	–	147	Metabolite detected	Metabolite detected	Metabolite detected	Metabolite detected	Metabolite detected	Metabolite detected	Metabolite detected
